Results taken from ChEMBL document CHEMBL1154849, “Bafilomycins produced in culture by Streptomyces spp. isolated from marine habitats are potent inhibitors of autophagy” (2010).
Calls of active or inactive are those of the source. No cut-off for these calls is given here.

Legend:
Assay type in all cases: functional, cell-based
[1] = test system: MCF7; assay: […] in human MCF7 cells expressing EGFP-LC3 assessed as EGFP levels at 30 nM after 4 hrs by Western blotting relative to control
[2] = test system: MCF7; assay: Induction of autophagosome accumulation in human MCF7 cells expressing EGFP-LC3 assessed as punctate EGFP-LC3 level at => 10 nM after 4 hrs by automated microscopy relative to control
[3] = test system: MCF7; assay: […] in human MCF7 cells expressing EGFP-LC3 assessed as EGFP levels at 100 nM after 4 hrs by Western blotting relative to control
How it was run: (§1)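 MCF-7 cells expressing EGFP-LC3 were exposed for 4 h to compounds alone or in combinations. Free EGFP band formation, a readout of EGFP-LC3 degradation, was followed by Western blot with anti-GFP antibody.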

[4] = test system: MCF7; assay: Inhibition of rapamycin-induced autophagy in human MCF7 cells expressing EGFP-LC3 assessed as decrease in EGFP levels at 100 nM after 4 hrs by Western blotting relative to control; how it was run: as §1
[5] = test system: MCF7; assay: Induction of autophagosome accumulation in human MCF7 cells expressing EGFP-LC3 assessed as punctate EGFP-LC3 level at => 100 nM after 4 hrs by automated microscopy relative to control
[6] = test system: MCF7; assay: Induction of autophagosome accumulation in human MCF7 cells expressing EGFP-LC3 assessed as punctate EGFP-LC3 level at => 1 nM after 4 hrs by automated microscopy relative to control
[7] = test system: MCF7; assay: Induction of autophagosome accumulation in human MCF7 cells expressing EGFP-LC3 assessed as punctate EGFP-LC3 level at 0.3 nM after 4 hrs by automated microscopy relative to control

Compound: CO[C@H]1C[C@@H]2CC[C@@H](C)[C@@](O)(O2)C(=O)C(=O)N2CCCC[C@H]2C(=O)O[C@H]([C@H](C)C[C@@H]2CC[C@@H](O)[C@H](OC)C2)CC(=O)[C@H](C)/C=C(\C)[C@@H](O)[C@@H](OC)C(=O)[C@H](C)C[C@H](C)/C=C/C=C/C=C/1C
- Activity [1]: Active

Compound: CO[C@H]1/C=C/C=C(\C)C[C@H](C)[C@H](O)[C@H](C)/C=C(C)/C=C(\C)C(=O)O[C@@H]1[C@@H](C)[C@@H](O)[C@H](C)C(=O)/C=C/[C@H](C)[C@H](O)C(C)C
- Activity [2]: Active
- Activity [3]: inactive
- Activity [4]: Active

Compound: CO/C1=C\C(C)=C\[C@@H](C)[C@@H](O)[C@@H](C)C/C(C)=C/C=C/[C@H](OC)[C@@H]([C@@H](C)/C=C(\C)C2=C[C@@H](OC)[C@H](C)[C@@H](C(C)C)O2)OC1=O
- Activity [5]: Active
- Activity [3]: Active
- Activity [4]: inactive

Compound: CO/C1=C\C(C)=C\[C@@H](C)[C@@H](O)[C@@H](C)C/C(C)=C/C=C/[C@H](OC)[C@@H]([C@@H](C)[C@@H](O)[C@H](C)[C@@]2(OC)C[C@@H](OC)[C@H](C)[C@@H](C(C)C)O2)OC1=O
- Activity [2]: Active
- Activity [3]: inactive
- Activity [4]: Active

Compound: CO/C1=C\C(C)=C\[C@@H](C)[C@@H](O)[C@@H](C)C/C(C)=C/C=C/[C@H](OC)[C@@H]([C@@H](C)[C@@H](O)[C@H](C)[C@@]2(O)C[C@@H](OC(=O)C[C@@H]3SC[C@@H](C(=O)O)NC3=O)[C@H](C)[C@@H](C(C)C)O2)OC1=O
- Activity [2]: Active
- Activity [3]: inactive
- Activity [4]: Active

Compound: CO/C1=C\C(C)=C\[C@@H](C)[C@@H](O)[C@@H](C)C/C(C)=C/C=C/[C@H](OC)[C@@H]([C@@H](C)[C@@H](O)[C@H](C)[C@@]2(O)C[C@@H](O)[C@H](C)[C@@H](C(C)C)O2)OC1=O
- Activity [6]: Active
- Activity [3]: inactive
- Activity [4]: Active

Compound: CO[C@H]1/C=C/C=C(\C)C[C@H](C)[C@H](O)[C@H](C)/C=C(C)/C=C(\C)C(=O)O[C@@H]1[C@@H](C)[C@@H](O)[C@H](C)[C@@]1(OC)C[C@@H](OC)[C@H](C)[C@@H](C(C)C)O1
- Activity [6]: Active
- Activity [3]: inactive
- Activity [4]: Active

Compound: CO/C1=C\C(C)=C\[C@@H](C)[C@@H](O)[C@@H](C)C/C(C)=C/C=C/[C@H](OC)[C@@H]([C@@H](C)[C@@H](O)[C@H](C)[C@@]2(O)C[C@@H](OC)[C@H](C)[C@@H](C(C)C)O2)OC1=O [BAFILOMYCIN G]
- Activity [7]: Active
- Activity [3]: inactive
- Activity [4]: Active

Compound: CO/C1=C\C(C)=C\[C@@H](C)[C@@H](O)[C@@H](C)C/C(C)=C/C=C/[C@H](OC)[C@@H]([C@@H](C)[C@@H](O)[C@H](C)[C@@]2(O)C[C@@H](OC(=O)/C=C/C(=O)NC3=C(O)CCC3=O)[C@H](C)[C@@H](C(C)C)O2)OC1=O
- Activity [6]: Active
- Activity [3]: inactive
- Activity [4]: Active
